Source: PubChem
DNA FID counter: compounds displacing fluorescent DNA intercalator, primary screen, artefact control for HCV NS3 helicase inhibitor project, biochemical, FID fluorescence; DNA fluorescent intercalator displacement; inhibition, % at 7.9 µM; 290,000 tested, 0.17% active; AID 1845, 2009; in the data active = inhibition above about 37%;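 note: 0% = vehicle and 100% = reference compound; higher means more ethidium bromide displaced from hairpin DNA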
MEKK3 PB1 HTS: modulators of MEKK3-MEK5 PB1 binding, primary screen, biochemical, wildtype MEKK3, multiplex bead flow cytometry, Alexa488-MEK5; Mitogen-activated protein kinase kinase kinase 3 (Homo sapiens), Q99759; bead-based flow cytometry, Alexa488-MEK5 binding to MEKK3; actives lie on both sides; 0 = blocked by unlabeled MEK5, 100 = vehicle; binding response (% of control), % at 10 µM; 290,000 tested, 1.4% active; AID 1529, 2009;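 active = binding response more than 3 SD above or below the average of its plate-row segment, actives on both sides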;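 note: Alexa488 bead fluorescence after subtracting the streptavidin-only scavenger bead signal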
Target sequence (Q99759 whole entry, looked up): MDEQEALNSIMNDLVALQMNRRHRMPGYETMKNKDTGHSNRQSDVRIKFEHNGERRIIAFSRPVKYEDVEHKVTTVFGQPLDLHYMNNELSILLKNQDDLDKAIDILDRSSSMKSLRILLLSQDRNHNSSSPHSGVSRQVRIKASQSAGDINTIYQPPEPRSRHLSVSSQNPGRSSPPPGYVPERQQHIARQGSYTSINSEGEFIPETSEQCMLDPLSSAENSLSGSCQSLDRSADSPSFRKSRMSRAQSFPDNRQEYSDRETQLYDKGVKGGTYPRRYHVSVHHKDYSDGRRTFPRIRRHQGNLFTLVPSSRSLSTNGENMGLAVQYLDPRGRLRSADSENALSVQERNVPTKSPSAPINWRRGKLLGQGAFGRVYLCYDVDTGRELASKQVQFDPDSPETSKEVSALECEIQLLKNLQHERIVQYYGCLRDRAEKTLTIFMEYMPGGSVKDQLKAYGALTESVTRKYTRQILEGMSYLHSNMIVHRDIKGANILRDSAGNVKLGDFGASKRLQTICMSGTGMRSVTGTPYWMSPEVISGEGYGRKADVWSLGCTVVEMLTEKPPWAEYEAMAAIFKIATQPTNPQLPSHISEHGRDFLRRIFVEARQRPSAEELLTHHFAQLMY
MEKK2wt PB1 HTS: modulators of MEK5 binding to wildtype MEKK2, primary screen, biochemical, multiplex bead flow cytometry, Alexa488-MEK5 | AID 1531, 2009 | Mitogen-activated protein kinase kinase kinase 2 (Homo sapiens), Q9Y2U5 | binding response (% of control), % at 10 µM | Alexa488-MEK5 binding to MEKK2 WT; actives lie on both sides | 290,000 tested, 1.1% active; in the data active = binding response below about 67% or above about 130%
MEKK2 mut-MEK5: MEK5 binding signal on mutant MEKK2 PB1, primary screen, biochemical, multiplex bead flow cytometry, Alexa488-MEK5 | Alexa488-MEK5 binding to MEKK2 mutant | percent response, % at 10 µM | 290,000 tested, 0.35% active | AID 1530, 2009; in the data active = percent response above about 24%, passing the limit was not always enough
T cruzi repl: inhibitors of intracellular T. cruzi growth, primary screen, luminescence, NIH3T3 host cells; AID 1885, 2009; T. cruzi beta-gal in NIH3T3, 90 h; 300,000 tested, 1.4% active; inhibition, % (concentration not given with the values);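 active = mean inhibition across valid replicates above about 55%, limit read from the data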;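 note: signal also drops with host cell toxicity which is not excluded here; 0% = plate median of DMSO wells and 100% = zero luminescence signal; higher percent means less beta-gal luminescence so fewer parasites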
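System: Mouse NIH/3T3 fibroblasts infected with β-gal-expressing T. cruzi Tulahuen C4 | Quantity: NIH/3T3 cells, 5,000 per well | Reagent: 5000 reporter trypomastigotes per well | Dosing: Compound pinned at 50 nL/well, DMSO | Schedule: 3 h host attachment, then at least 90 h co-culture | Detection: GalScreen luminescence, 60 min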
HCV NS3 hel inh: inhibitors of HCV NS3 helicase, primary screen, biochemical, Cy5 molecular beacon fluorescence. inhibition, % at 10.9 µM. NS3 helicase DNA unwinding. 290,000 tested, 0.56% active. AID 1800, 2009;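 active = inhibition above the mean of all tested compounds plus 3 SD, set per campaign, cut at about 35% in these data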;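 note: 0% = DMSO wells and 100% = thioflavine S control wells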
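Assay system – hepatitis C virus NS3 helicase domain fragment enzyme · Buffer or medium – MOPS pH 6.5, MgCl2, DTT, Tween20, BSA · Reagent – Cy5/quencher beacon DNA duplex and ATP to start · Compound – single 10.9 µM dose · Timing – 1 h at 25 °C · Technique – Cy5 beacon fluorescence read at start and 1 h · Measure – % inhibition of unwinding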
MEKK2wt confirm: modulators of MEK5 binding to wildtype MEKK2, confirmation, biochemical, single concentration, multiplex bead flow cytometry. shares compounds with MEKK3 PB1 HTS. Alexa488-MEK5 binding to MEKK2 WT; actives lie on both sides. binding response (% of control), % at 10 µM. 5,900 tested, 2.4% active; in the data active = binding response below about 16% or above about 210%; inactive = in between
MEKK2mut confirm: mutant MEKK2 PB1-MEK5 binding signal retest – biochemical, single concentration, multiplex bead flow cytometry, confirmation; shares compounds with MEKK3 PB1 HTS; Alexa488-MEK5 binding to MEKK2 mutant; percent response, % at 10 µM; 5,900 tested, 2% active; in the data active = percent response mostly above about 71%, no sharp cut-off; inactive = mostly below about 38%;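 note: higher means compound restores mutant binding toward wildtype level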
MEKK3-MEK5 inh: MEKK3 wild-type PB1 binding to MEK5, inhibitors, confirmation, biochemical, bead multiplex flow cytometry, single concentration, wildtype; shares compounds with MEKK3 PB1 HTS; Alexa488-MEK5 binding to MEKK3; active compounds read low; binding response (% of control), % at 10 µM; 5,900 tested, 1.8% active; AID 1894, 2009;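 active = binding response below 72% of control, or above a set upper limit, though filed actives all read lower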;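 note: 100% = DMSO only wells and 0% = binding blocked by excess unlabeled MEK5; lower values mean stronger disruption of MEK5 binding to MEKK3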
The depositor's hits bear a star; . = not tested or not shown; [ ] = remark or other dose. An excerpt weighted towards active compounds, which were near 4.1% of everything screened.

SMILES | DNA FID counter | MEKK3 PB1 HTS | MEKK2wt PB1 HTS | MEKK2 mut-MEK5 | T cruzi repl | HCV NS3 hel inh | MEKK2wt confirm | MEKK2mut confirm | MEKK3-MEK5 inh
O=C(CCl)N=c1sccn1Cc1cccc2ccccc12 | -11 | 99 | 90 | -4 | 51 | 5 | . | . | .
Oc1ccccc1CNc1cnc2ccccc2c1 | -5 | 101 | -5.0*[inhibitor] | -1 | -6 | -8 | 101 | 6 | 103
O=C(COc1ccc(C(=O)Nc2ccc(Cl)cc2)cc1)NCc1ccccc1 | -4 | 155* | 109 | 1 | -10 | 0 | 98 | 3 | 102
c1ccc(CN2CCC(Nc3nc(-c4cccs4)nc4ccccc34)CC2)cc1 | 59* | 116 | 188* | 27 | 50 | -51 | 173 | 40 | 112
O=C(CSc1nnc(-c2ccc(F)cc2)c2ccccc12)Nc1ccccc1 | -10 | 105 | 115 | 3 | 28 | -15 | . | . | .
C=CCN(C(=O)CSc1nc2c(sc3ccccc32)c(=O)n1CCN(CC)CC)c1ccccc1 | -7 | 117 | 192* | 65* | 82* | -11 | 142 | 10 | 98
CCS(=O)(=O)c1ccc(O)c(NC(=O)c2cc(OC)c(OC)c(OC)c2)c1 | -9 | 96 | 97 | -3 | -8 | -1 | . | . | .
Cc1cccc(N2C(=O)/C(=C/c3cccnc3)SC2=S)c1 | -14 | 104 | 107 | 4 | -18 | 2 | . | . | .
Nc1cc(C(=O)OCC(=O)NCCNC(=O)COC(=O)c2ccc(Cl)c(N)c2)ccc1Cl | -26 | 102 | 103 | 2 | -6 | -10 | . | . | .
CC1=C(C(=O)OCC2CCCO2)C(c2ccc(Cl)c(Cl)c2)NC(=O)N1 (stereo unspecified) | -26 | 94 | 94 | -3 | -2 | 1 | . | . | .
CCN(CC)CCNC(C(=O)Nc1cc(C(F)(F)F)ccc1Cl)c1ccccc1 (stereo unspecified) | 6 | 143* | 106 | 0 | 4 | -21 | 111 | 7 | 103
CCOC(=O)C(NC(=O)Nc1ccc(F)cc1F)(Oc1ccc(F)cc1)C(F)(F)F (stereo unspecified) | 2 | 128* | 104 | 3 | -11 | -15 | 105 | 8 | 106
CCc1cc2ccc(OC)cc2nc1SCC(=O)NNC(C)=O | -13 | 135* | 124 | 6 | -3 | -4 | 99 | -1 | 103
